Measured values taken from ChEMBL document CHEMBL3632461 (J Med Chem, 2015).

Legend:
[1] = Oral bioavailability in cynomolgus monkey at 3 or 5 mg/kg; format: ADME, organism-based, Macaca fascicularis; details: in vivo
In short: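 Male CD-1 mice, Wistar-Han rats, beagle dogs and cynomolgus monkeys, fasted overnight and fed after dosing. Given po at 3 or 5 mg/kg in 0.5% methylcellulose, with an iv reference dose of 1 mg/kg. Bioavailability derived from plasma concentration−time data; mean ± SD (n = 3) or individual values (n = 2).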

Hepatocyte = assay: Metabolic stability in cryopreserved human hepatocytes assessed as GSH adduct formation; format: ADME, cell-based
In short: (§1)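 Incubation in NADPH-supplemented human liver microsomes or cryopreserved human hepatocytes, examined for glutathione adduct formation.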

Liver microsome = assay: Metabolic stability in NADPH-supplemented human liver microsomes assessed as GSH adduct formation; format: ADME; in short: as §1
Cytochrome P450 1A2 = biological target: T1, Cytochrome P450 1A2 (Homo sapiens, UniProt P05177); assay: Reversible inhibition of CYP1A2 phenacetin O-deethylase activity in human liver microsomes by LC-MS/MS analysis; format: ADME
T1 sequence (P05177 whole entry): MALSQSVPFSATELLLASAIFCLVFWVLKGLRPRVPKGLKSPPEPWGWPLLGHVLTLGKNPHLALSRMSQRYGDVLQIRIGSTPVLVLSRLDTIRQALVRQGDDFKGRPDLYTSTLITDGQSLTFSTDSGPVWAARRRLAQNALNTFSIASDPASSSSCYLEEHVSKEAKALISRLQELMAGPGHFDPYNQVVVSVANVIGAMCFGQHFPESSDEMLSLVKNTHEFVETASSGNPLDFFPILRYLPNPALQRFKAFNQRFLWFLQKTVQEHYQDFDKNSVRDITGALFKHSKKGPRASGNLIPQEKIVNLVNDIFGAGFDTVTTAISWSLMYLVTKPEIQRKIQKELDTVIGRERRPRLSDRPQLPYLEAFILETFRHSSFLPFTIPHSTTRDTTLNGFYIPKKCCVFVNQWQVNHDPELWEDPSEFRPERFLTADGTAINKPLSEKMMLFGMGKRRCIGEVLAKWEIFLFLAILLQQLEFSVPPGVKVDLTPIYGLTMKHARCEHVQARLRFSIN
In short: (§2)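 Reversible inhibition of the major CYP enzymes tested in human liver microsomes using established protocols.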

[2] = Drug excretion in Wistar rat urine at 1 mg/kg, iv; format: ADME, organism-based; details: read-out: Drug excretion
In short: (§3)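 Male animals (beagle dogs 12 kg, Wistar-Han rats 250 g, cynomolgus monkeys 7 kg), fasted overnight and fed 1.0 or 2.0 h after dosing, water ad libitum. Dosed iv at 1 mg/kg in saline or 12% sulfobutyl ether β-cyclodextrin. Fraction of the iv dose excreted unchanged in urine.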

Cytochrome P450 2C19 [3] = biological target: T2, Cytochrome P450 2C19 (Homo sapiens, UniProt P33261); assay: Time-dependent inhibition of CYP2C19 in human liver microsomes; format: ADME
In short: (§4)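 Time- and concentration-dependent CYP inhibition assessed by an IC₅₀ shift assay in human liver microsomes.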

[4] = Elimination half life in CD-1 mouse at 1 mg/kg, iv and 3 or 5 mg/kg, po; format: ADME, organism-based; details: in vivo
In short: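 Male CD-1 mice (25−35 g), cannulated Wistar-Han rats (250 g), beagle dogs (12 kg) and cynomolgus monkeys (7 kg), fasted overnight and fed 1.0 or 2.0 h after dosing. iv 1 mg/kg in saline or 12% sulfobutyl ether β-cyclodextrin; po 3 or 5 mg/kg in 0.5% methylcellulose. Parameters calculated from plasma concentration−time data; mean ± SD for n = 3, individual values for n = 2.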

[5] = Tmax in CD-1 mouse at 3 or 5 mg/kg, po; format: ADME, organism-based; details: in vivo
In short: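 Male animals (CD-1 mice 25−35 g, cannulated Wistar-Han rats 250 g, beagle dogs 12 kg, cynomolgus monkeys 7 kg), fasted overnight and fed 1.0 or 2.0 h after dosing, water ad libitum. Oral dose 3 or 5 mg/kg in 0.5% methylcellulose. Parameters calculated from plasma concentration−time data; mean ± SD for n = 3, individual values for n = 2.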

Cytochrome P450 2B6 = biological target: T3, Cytochrome P450 2B6 (Homo sapiens, UniProt P20813); assay: Time-dependent inhibition of CYP2B6 in human liver microsomes; format: ADME; in short: as §4
T3 sequence (P20813 whole entry): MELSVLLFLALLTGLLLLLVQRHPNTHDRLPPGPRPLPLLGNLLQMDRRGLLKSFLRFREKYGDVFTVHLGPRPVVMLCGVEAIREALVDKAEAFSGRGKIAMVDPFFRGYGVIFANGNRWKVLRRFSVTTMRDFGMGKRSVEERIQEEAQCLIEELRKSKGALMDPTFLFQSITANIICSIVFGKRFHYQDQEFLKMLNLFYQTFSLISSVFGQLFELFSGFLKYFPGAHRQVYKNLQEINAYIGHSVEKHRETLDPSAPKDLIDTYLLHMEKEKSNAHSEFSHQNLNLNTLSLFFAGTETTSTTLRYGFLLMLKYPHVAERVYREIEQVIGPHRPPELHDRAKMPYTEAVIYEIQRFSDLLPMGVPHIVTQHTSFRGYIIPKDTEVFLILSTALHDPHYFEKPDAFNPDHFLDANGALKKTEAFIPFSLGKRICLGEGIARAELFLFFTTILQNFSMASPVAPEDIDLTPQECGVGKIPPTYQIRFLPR

Cytochrome P450 2C19 [6] = biological target: T2, Cytochrome P450 2C19; assay: Reversible inhibition of CYP2C19 (S)-Mephenytoin 4'-hydroxylase activity in human liver microsomes by LC-MS/MS analysis; format: ADME; in short: as §2
Cytochrome P450 2D6 = Cytochrome P450 2D6 (Homo sapiens, UniProt P10635); assay: Time-dependent inhibition of CYP2D6 in human liver microsomes; format: ADME; in short: as §4
Cytochrome P450 2C9 = Cytochrome P450 2C9 (Homo sapiens, UniProt P11712); assay: Time-dependent inhibition of CYP2C9 in human liver microsomes; format: ADME; in short: as §4
[7] = Volume of distribution at steady state in cynomolgus monkey at 1 mg/kg, iv and 3 or 5 mg/kg, po; format: ADME, organism-based, Macaca fascicularis; details: in vivo, read-out: Vdss
In short: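 Male mice, rats, dogs and cynomolgus monkeys, fasted overnight, fed after dosing. Intravenous dose 1 mg/kg in saline or 12% sulfobutyl ether β-cyclodextrin; oral arm 3 or 5 mg/kg in 0.5% methylcellulose. Steady-state volume derived from plasma concentration−time data; mean ± SD for n = 3, individual values for n = 2.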

[8] = Fraction unbound in rat plasma at 2 uM by equilibrium dialysis method; format: ADME, cell-free
In short: (§5)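 Compound at 2 μM in mouse, rat, dog, monkey or human plasma; unbound fraction measured by equilibrium dialysis and reported as a mean.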

Cytochrome P450 3A4 [9] = biological target: T4, Cytochrome P450 3A4 (Homo sapiens, UniProt P08684); assay: Time-dependent inhibition of CYP3A4 in human liver microsomes; format: ADME; in short: as §4
[10] = Drug excretion in Beagle dog urine at 1 mg/kg, iv; format: ADME, organism-based, Canis lupus familiaris; details: read-out: Drug excretion; in short: as §3
[11] = Fraction unbound in mouse plasma at 2 uM by equilibrium dialysis method; format: ADME, cell-free; in short: as §5
Cytochrome P450 3A4 [12] = biological target: T4, Cytochrome P450 3A4; assay: Reversible inhibition of CYP3A4 in human liver microsomes by LC-MS/MS analysis; format: ADME; in short: as §2
[13] = Retention time of the compound in sodium phosphate buffer at 10 uM after 60 mins by LC-MS/MS analysis in presence of H2O2; format: physicochemical; details: 1 h
[14] = Drug metabolism assessed as formation of 5-(2,4-dimethoxyphenyl)-7-oxo-2,3,4,7-tetrahydrooxazolo[3,2-a]pyrimidin-4-ium at 10 uM after 60 mins by LC-MS/MS analysis in presence of human MPO/H2O2/Cl-; format: physicochemical; details: 1 h
In short: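 Also incubated at 10 μM in a human MPO/H₂O₂/Cl⁻ system. Parent and cyclic ether product tracked by LC−MS/MS using retention time and MH⁺.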

T2 sequence (P33261 whole entry): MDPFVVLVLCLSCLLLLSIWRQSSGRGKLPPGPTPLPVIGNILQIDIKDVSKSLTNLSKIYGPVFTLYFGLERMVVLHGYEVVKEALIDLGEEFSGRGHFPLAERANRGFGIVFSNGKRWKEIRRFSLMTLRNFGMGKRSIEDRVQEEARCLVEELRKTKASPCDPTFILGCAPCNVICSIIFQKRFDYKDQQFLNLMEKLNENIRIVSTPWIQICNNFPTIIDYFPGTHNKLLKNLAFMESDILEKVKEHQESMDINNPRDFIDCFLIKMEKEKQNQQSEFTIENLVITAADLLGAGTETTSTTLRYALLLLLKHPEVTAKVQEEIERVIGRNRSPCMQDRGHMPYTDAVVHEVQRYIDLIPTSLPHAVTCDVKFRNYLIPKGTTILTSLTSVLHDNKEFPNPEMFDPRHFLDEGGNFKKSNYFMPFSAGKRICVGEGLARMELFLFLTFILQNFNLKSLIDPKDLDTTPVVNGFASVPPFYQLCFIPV
T4 sequence (P08684 whole entry): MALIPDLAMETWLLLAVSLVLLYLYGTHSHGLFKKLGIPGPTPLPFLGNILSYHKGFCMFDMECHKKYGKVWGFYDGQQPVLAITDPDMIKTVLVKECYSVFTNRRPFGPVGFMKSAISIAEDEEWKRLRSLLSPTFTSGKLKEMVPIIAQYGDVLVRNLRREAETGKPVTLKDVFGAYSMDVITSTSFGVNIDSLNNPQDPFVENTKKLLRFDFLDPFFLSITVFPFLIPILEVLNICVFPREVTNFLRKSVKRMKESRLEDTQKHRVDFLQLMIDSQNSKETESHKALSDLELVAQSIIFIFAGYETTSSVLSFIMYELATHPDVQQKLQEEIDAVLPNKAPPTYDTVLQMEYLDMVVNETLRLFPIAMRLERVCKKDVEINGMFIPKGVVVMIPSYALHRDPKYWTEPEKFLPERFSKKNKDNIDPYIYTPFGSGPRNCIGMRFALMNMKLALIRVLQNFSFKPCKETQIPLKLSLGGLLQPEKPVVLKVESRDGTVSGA
Sequence of Cytochrome P450 2C9 (P11712 whole entry): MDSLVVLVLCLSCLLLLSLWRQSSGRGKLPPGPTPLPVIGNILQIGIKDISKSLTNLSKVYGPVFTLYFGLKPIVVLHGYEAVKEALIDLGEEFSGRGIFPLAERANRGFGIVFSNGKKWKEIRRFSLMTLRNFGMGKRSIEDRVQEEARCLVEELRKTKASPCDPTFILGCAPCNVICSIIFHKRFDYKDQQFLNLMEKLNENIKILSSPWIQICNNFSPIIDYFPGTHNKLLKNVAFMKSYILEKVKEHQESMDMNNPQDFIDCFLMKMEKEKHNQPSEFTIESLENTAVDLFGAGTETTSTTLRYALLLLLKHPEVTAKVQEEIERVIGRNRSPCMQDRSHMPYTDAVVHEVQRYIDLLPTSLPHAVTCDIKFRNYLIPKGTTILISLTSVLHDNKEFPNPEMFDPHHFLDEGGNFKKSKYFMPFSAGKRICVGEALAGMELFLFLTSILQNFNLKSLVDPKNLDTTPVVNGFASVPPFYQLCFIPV
Sequence of Cytochrome P450 2D6 (P10635 whole entry): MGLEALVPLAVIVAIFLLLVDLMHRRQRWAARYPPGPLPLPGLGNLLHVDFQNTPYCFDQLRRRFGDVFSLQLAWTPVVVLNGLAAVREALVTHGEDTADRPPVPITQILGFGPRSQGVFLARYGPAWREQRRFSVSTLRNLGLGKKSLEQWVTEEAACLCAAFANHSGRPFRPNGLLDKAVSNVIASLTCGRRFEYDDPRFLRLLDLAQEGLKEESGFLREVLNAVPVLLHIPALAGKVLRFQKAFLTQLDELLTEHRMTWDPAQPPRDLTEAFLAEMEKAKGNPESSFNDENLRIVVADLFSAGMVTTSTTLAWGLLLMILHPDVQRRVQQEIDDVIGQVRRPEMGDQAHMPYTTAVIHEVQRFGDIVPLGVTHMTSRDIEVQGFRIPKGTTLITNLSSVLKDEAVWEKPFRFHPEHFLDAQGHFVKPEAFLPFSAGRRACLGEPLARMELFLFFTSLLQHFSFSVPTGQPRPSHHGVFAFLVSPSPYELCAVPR

Row | Structure (SMILES) | bioavailability [1] [%] | Stability (Hepatocyte) | Stability (Liver microsome) | IC50 (Cytochrome P450 1A2) [µM] | dose excreted [2] [%] | IC50 (Cytochrome P450 2C19 [3]) [µM] | half-life [4] [h] | Tmax [5] [h] | IC50 (Cytochrome P450 2B6) [µM] | IC50 (Cytochrome P450 2C19 [6]) [µM] | IC50 (Cytochrome P450 2D6) [µM] | IC50 (Cytochrome P450 2C9) [µM] | Vd [7] [L/kg] | fraction unbound at 2 µM [8] | IC50 (Cytochrome P450 3A4 [9]) [µM] | dose excreted [10] [%] | fraction unbound at 2 µM [11] | IC50 (Cytochrome P450 3A4 [12]) [µM] | Retention_time [13] [min] | Drug metabolism [14]
1 | COc1ccc(Cl)cc1-c1cc(=O)[nH]c(=S)n1CC(N)=O [PF-06282999] | 76 | Stable | Stable | > 100 | 26 | > 100 | 1.36 | 1 | > 100 | > 100 | > 100 | > 100 | 1.09 | 0.447 | > 100 | 26 | 0.451 | > 100 | – | –
2 | COc1ccc(-c2cc(=O)[nH]c(=S)n2CCO)c(OC)c1 | – | – | – | – | – | – | – | – | – | – | – | – | – | – | – | – | – | – | 17.49 | metabolite_detected
